Results: ChEMBL document CHEMBL4402517, “Rational modification of Mannich base-type derivatives as novel antichagasic compounds: Synthesis, in vitro and in vivo evaluation” (Bioorg Med Chem, 2019)

Legend:
[1] = (§1) Toxicity in BALB/c mouse infected with Trypanosoma cruzi MHOM/Pe/2011/Arequipa;DTU 5 bloodstream trypomastigote assessed as change in serum alkaline phosphatase level in chronic phase at 20 mg/kg/day, po administered for 5 consecutive days starting from day 70 post infection and measured at day 76 post infection relative to control; format: organism-based; settings: in vivo
Method in brief: (§2)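 Female BALB/c mice (10–12 weeks, 14–20 g; groups of three) were infected i.p. with 5 × 10^5 Arequipa bloodstream trypomastigotes. Dosing was oral at 20 mg/kg/day for 5 days, from day 8 pi (acute) or day 70 pi (chronic), as a 2 mg/ml suspension in 5% DMSO/0.5% HPMC; controls received vehicle. Cyclophosphamide 200 mg/kg i.p. was given at day 80 pi. Serum was collected 2 days post-treatment and at necropsy by cardiac puncture and compared with infected untreated controls.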

[2] = (§3) Toxicity in BALB/c mouse infected with Trypanosoma cruzi MHOM/Pe/2011/Arequipa;DTU 5 bloodstream trypomastigote assessed as decrease in serum urea level in acute phase at 20 mg/kg/day, po administered for 5 consecutive days starting from day 8 post infection and measured on day 100 post infection by biochemical analysis relative to control; format: organism-based; set-up: scale not given: the % may be the effect or the level left; settings: in vivo; method in brief: as §2
[3] = system: Trypanosoma cruzi; assay: Trypanocidal activity against Trypanosoma cruzi trypomastigote form infected in African green monkey Vero cells assessed as ratio of infected cells at 25 uM measured after 72 hrs by Giemsa staining based assay relative to control; format: functional
Method in brief: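 Vero cells in RPMI with 10% heat-inactivated FBS, seeded at 1 × 10^4/well on coverslips for 24 h at 37 °C, 5% CO2. Infected with bloodstream trypomastigotes at MOI 10:1 for 24 h, then washed three times with PBS. Compounds added at 3.1–50 µM for 72 h. Infected cells counted after Giemsa staining. Triplicates, two separate determinations.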

[4] = as §1, with “decrease” for “change”, “uric acid” for “alkaline phosphatase”; format: organism-based; set-up: scale not given: the % may be the effect or the level left; settings: in vivo; method in brief: as §2
[5] = Toxicity in BALB/c mouse infected with Trypanosoma cruzi MHOM/Pe/2011/Arequipa;DTU 5 bloodstream trypomastigote assessed as decrease in serum total bilirubin level in chronic phase at 20 mg/kg/day administered for 5 consecutive days starting from […] post infection and measured after 2 days of treatment by biochemical analysis (reference value: 0.25 mg/dl ); format: organism-based; set-up: scale not given: the % may be the effect or the level left; settings: in vivo, 48 h
[6] = Genotoxicity in Salmonella typhimurium TA1535 harboring pSK1002 assessed as survival at 0.125 mg/ml in absence of Sprague-Dawley rat liver S9 fraction metabolic activation by SOS/umu assay relative to control; format: toxicity; settings: salmonella enterica subsp. enterica serovar typhimurium, read-out: Survival
Method in brief: (§4)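 Survival of S. typhimurium TA1535/pSK1002 exposed to a range of compound concentrations with or without S9 mix in 96-well format. Survival percentage measured as the cytotoxicity arm of the SOS/umu test. Concentrations with survival ≥80% are counted as non-cytotoxic.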

[7] = Genotoxicity in Salmonella typhimurium TA1535 harboring pSK1002 assessed as umu gene induction at 0.002 mg/ml in presence of Sprague-Dawley rat liver S9 fraction metabolic activation by SOS/umu assay relative to control; format: toxicity, subcellular; settings: salmonella enterica subsp. enterica serovar typhimurium, read-out: FC
Method in brief: (§5)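 umu induction in S. typhimurium TA1535/pSK1002, with or without S9 mix, in 96-well format. β-galactosidase read colorimetrically with ONPG substrate. Output given as relative units and induction factor (IF). The run is valid if positive controls reach IF ≥2. A compound counts as genotoxic at IF ≥2 at a concentration giving ≥80% bacterial survival.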

[8] = Genotoxicity in Salmonella typhimurium TA1535 harboring pSK1002 assessed as umu gene induction at 0.25 mg/ml in presence of Sprague-Dawley rat liver S9 fraction metabolic activation by SOS/umu assay relative to control; format: toxicity, subcellular; settings: salmonella enterica subsp. enterica serovar typhimurium, read-out: FC; method in brief: as §5
[9] = Genotoxicity in Salmonella typhimurium TA1535 harboring pSK1002 assessed as survival at 0.016 mg/ml in absence of Sprague-Dawley rat liver S9 fraction metabolic activation by SOS/umu assay relative to control; format: toxicity; settings: salmonella enterica subsp. enterica serovar typhimurium, read-out: Survival; method in brief: as §4
[10] = Genotoxicity in Salmonella typhimurium TA1535 harboring pSK1002 assessed as umu gene induction at 0.5 mg/ml in absence of Sprague-Dawley rat liver S9 fraction metabolic activation by SOS/umu assay relative to control; format: toxicity; settings: salmonella enterica subsp. enterica serovar typhimurium, read-out: FC; method in brief: as §5
[11] = Genotoxicity in Salmonella typhimurium TA1535 harboring pSK1002 assessed as umu gene induction at 0.002 mg/ml in absence of Sprague-Dawley rat liver S9 fraction metabolic activation by SOS/umu assay relative to control; format: toxicity; settings: salmonella enterica subsp. enterica serovar typhimurium, read-out: FC; method in brief: as §5
[12] = Genotoxicity in Salmonella typhimurium TA1535 harboring pSK1002 assessed as umu gene induction at 0.001 mg/ml in presence of Sprague-Dawley rat liver S9 fraction metabolic activation by SOS/umu assay relative to control; format: toxicity, subcellular; settings: salmonella enterica subsp. enterica serovar typhimurium, read-out: FC; method in brief: as §5
[13] = Genotoxicity in Salmonella typhimurium TA1535 harboring pSK1002 assessed as umu gene induction at 1 mg/ml in absence of Sprague-Dawley rat liver S9 fraction metabolic activation by SOS/umu assay relative to control; format: toxicity; settings: salmonella enterica subsp. enterica serovar typhimurium, read-out: FC; method in brief: as §5
[14] = molecular target: Superoxide dismutase [Cu-Zn] (Homo sapiens, UniProt P00441); assay: Inhibition of human erythrocyte CuZn-SOD
Method in brief: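 Commercial human erythrocyte CuZn-SOD. Activity measured by the Beyer–Fridovich method, tested up to 50 µM.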

[15] = system: Trypanosoma cruzi; assay: Antitrypanosomal activity against Trypanosoma cruzi MHOM/Pe/2011/Arequipa;DTU 5 bloodstream trypomastigotes infected in BALB/c mouse assessed as decrease in splenomegaly in chronic phase at 20 mg/kg/day, po administered for 5 consecutive days starting from day 70 post infection relative to untreated control; format: functional; set-up: scale not given: the % may be the effect or the level left
Method in brief: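 Female BALB/c mice (three per group) were infected i.p. with 5 × 10^5 Arequipa trypomastigotes and dosed orally at 20 mg/kg/day for 5 days in 5% DMSO/0.5% HPMC. Controls were uninfected and vehicle-only groups. At the end of the experiment spleens were weighed and expressed as % of body weight.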

[16] = Genotoxicity in Salmonella typhimurium TA1535 harboring pSK1002 assessed as survival at 0.5 mg/ml in presence of Sprague-Dawley rat liver S9 fraction metabolic activation by SOS/umu assay relative to control; format: toxicity, subcellular; settings: salmonella enterica subsp. enterica serovar typhimurium, read-out: Survival; method in brief: as §4
[17] = Genotoxicity in Salmonella typhimurium TA1535 harboring pSK1002 assessed as umu gene induction at 0.001 mg/ml in absence of Sprague-Dawley rat liver S9 fraction metabolic activation by SOS/umu assay relative to control; format: toxicity; settings: salmonella enterica subsp. enterica serovar typhimurium, read-out: FC; method in brief: as §5
[18] = as §3, with “creatine kinase muscle to brain ratio” for “urea”; format: organism-based; set-up: scale not given: the % may be the effect or the level left; settings: in vivo; method in brief: as §2
[19] = as §3, with “serum alkaline phosphatase” for “serum urea”, “measured at” for “measured on”, “day 14” for “day 100”; format: organism-based; set-up: scale not given: the % may be the effect or the level left; settings: in vivo; method in brief: as §2
[20] = Genotoxicity in Salmonella typhimurium TA1535 harboring pSK1002 assessed as survival at 0.063 mg/ml in absence of Sprague-Dawley rat liver S9 fraction metabolic activation by SOS/umu assay relative to control; format: toxicity; settings: salmonella enterica subsp. enterica serovar typhimurium, read-out: Survival; method in brief: as §4
[21] = Genotoxicity in Salmonella typhimurium TA1535 harboring pSK1002 assessed as survival at 0.063 mg/ml in presence of Sprague-Dawley rat liver S9 fraction metabolic activation by SOS/umu assay relative to control; format: toxicity, subcellular; settings: salmonella enterica subsp. enterica serovar typhimurium, read-out: Survival; method in brief: as §4
[22] = Genotoxicity in Salmonella typhimurium TA1535 harboring pSK1002 assessed as umu gene induction at 0.008 mg/ml in presence of Sprague-Dawley rat liver S9 fraction metabolic activation by SOS/umu assay relative to control; format: toxicity, subcellular; settings: salmonella enterica subsp. enterica serovar typhimurium, read-out: FC; method in brief: as §5
[23] = as §1, with “decrease” for “change”, “aspartate aminotransferase” for “alkaline phosphatase”; format: organism-based; set-up: scale not given: the % may be the effect or the level left; settings: in vivo; method in brief: as §2

Superoxide dismutase [Cu-Zn], sequence (P00441 whole entry): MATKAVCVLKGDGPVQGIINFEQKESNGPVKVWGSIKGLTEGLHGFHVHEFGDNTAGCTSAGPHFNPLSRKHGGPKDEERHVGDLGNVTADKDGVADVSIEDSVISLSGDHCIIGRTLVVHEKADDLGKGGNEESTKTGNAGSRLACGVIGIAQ

| Compound | Activity [1] | Activity [2] | Ratio [3] | Activity [4] | Activity [5] | viability at 0.125 mg/ml [6] | fold induction at 0.002 mg/ml [7] | fold induction at 0.25 mg/ml [8] | viability at 0.016 mg/ml [9] | fold induction at 0.5 mg/ml [10] | fold induction at 0.002 mg/ml [11] | fold induction at 0.001 mg/ml [12] | fold induction at 1 mg/ml [13] | IC50 [14] | Activity [15] | viability at 0.5 mg/ml [16] | fold induction at 0.001 mg/ml [17] | Activity [18] | Activity [19] | viability at 0.063 mg/ml [20] | other results |
| --- | --- | --- | --- | --- | --- | --- | --- | --- | --- | --- | --- | --- | --- | --- | --- | --- | --- | --- | --- | --- | --- |
| O=C(Cn1ccnc1[N+](=O)[O-])NCc1ccccc1 [BENZNIDAZOLE] | > 10% | <= 20% | 18% | <= 30% | <= 10% | – | – | – | – | – | – | – | – | – | – | – | – | – | – | – | – |
| O=C(CCN1CCN(c2ccc(Cl)cc2)CC1)c1ccc(O)cc1 | > 10% | <= 10% | 19% | – | <= 10% | 198% | 0.74 | 0.63 | 130% | 0.26 | 0.78 | 0.76 | 0.12 | > 50 µM | 81% | 157% | 0.83 | <= 20% | <= 10% | 125% | viability at 0.063 mg/ml [21]: 86.7%; fold induction at 0.008 mg/ml [22]: 0.77; Activity [23]: <= 10% |
| O=C(CCN1CCN(c2ccc(C(F)(F)F)cc2)CC1)c1ccc(O)cc1 | – | – | – | <= 20% | – | 122% | 0.89 | 0.63 | 127% | 0.43 | 0.74 | 0.82 | 0.16 | > 50 µM | 66% | 124% | 0.91 | <= 30% | <= 30% | 117% | viability at 0.063 mg/ml [21]: 92.9%; fold induction at 0.008 mg/ml [22]: 0.83; Activity [23]: <= 10% |
